Sampled rows, rich in hits. Any-hit rate of the full collection: about 1.8%.
M4 PAM: CHRM4 positive allosteric modulation. P08173. CHO-K1 hM4/Gqi5, Fluo-8 calcium fluorescence, ACh EC20; 0% = ACh EC20, 100% = maximal ACh. activation, % at 3 µM. 360,000 compounds, 0.4% hits. AID 624126;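 active means activation above its plate's cutoff, the mean activation of sample wells plus 3 SD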
Target sequence (P08173 whole entry, looked up): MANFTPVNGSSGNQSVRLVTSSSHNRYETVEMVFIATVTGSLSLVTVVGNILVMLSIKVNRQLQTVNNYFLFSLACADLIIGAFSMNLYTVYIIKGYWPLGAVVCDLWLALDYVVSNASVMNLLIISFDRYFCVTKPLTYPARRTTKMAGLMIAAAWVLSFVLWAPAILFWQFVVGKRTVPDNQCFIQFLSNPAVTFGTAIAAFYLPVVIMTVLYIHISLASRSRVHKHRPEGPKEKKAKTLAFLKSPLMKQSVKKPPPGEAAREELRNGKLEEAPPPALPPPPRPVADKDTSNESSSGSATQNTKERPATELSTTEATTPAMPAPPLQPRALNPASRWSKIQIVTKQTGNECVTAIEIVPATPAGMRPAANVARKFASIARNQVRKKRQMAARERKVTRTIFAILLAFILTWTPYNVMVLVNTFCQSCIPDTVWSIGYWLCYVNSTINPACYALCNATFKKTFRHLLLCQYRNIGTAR
CHRM5 antagonist: blocks acetylcholine activation of human M5 receptor; P08912; inhibition, % at 3 µM; CHO-hM5 cells, Fluo-8 calcium fluorescence, ACh EC80; 360,000 compounds, 0.59% hits; AID 624040;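 active means inhibition above a per-plate cutoff, the mean of that plate's test compounds plus 3 SD, cut at about 27% in these data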;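 further: 0% = acetylcholine EC80 with DMSO and 100% = DMSO without agonist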
M5 PAM: potentiates acetylcholine response at human M5 receptor; P08912; CHO-K1 hM5, Fluo-8 calcium, ACh EC20 PAM; 0% = ACh EC20, 100% = ACh EC100; activation, % at 3 µM; 360,000 compounds, 0.3% hits;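 active means activation above the run cutoff, the mean activation of all test compounds plus 3 SD, cut at about 18% in these data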
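System – CHO-K1 hM5 cells · Compound – 3 µM, single dose · Incubation – compound preincubation 140 s before EC20 acetylcholine addition · Technique – Fluo-8 calcium fluorescence · Measure – Max/basal fluorescence ratio as % of EC20–EC100 ACh window · Benchmarks – low control EC20 acetylcholine (0%), high control EC100 acetylcholine (100%) · Replication – singlicate, one well per test compound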
M5 ag: agonists of human muscarinic M5 receptor (CHRM5) | P08912 | AID 624037 | 360,000 compounds, 0.19% hits | activation, % at 3 µM | CHO-K1 hM5 cells, Fluo-8 calcium fluorescence; 0% DMSO wells, 100% maximal acetylcholine response;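 active means activation above the run's mean over test compounds plus 3 SD, cut at about 23% in these data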;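 further: signal is peak over basal fluorescence ratio across the kinetic read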
M4 antag: blocks acetylcholine activation of human M4 receptor | CHO-hM4 cells, ACh EC80, Fluo-8 calcium fluorescence | inhibition, % at 3 µM | P08173 | 360,000 compounds, 0.73% hits | AID 624125;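 active means inhibition above its plate's cutoff, the mean inhibition of sample wells plus 3 SD, cut at about 27% in these data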;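 further: 0% = acetylcholine EC80 with DMSO and 100% = DMSO without agonist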
CHRM4 agonist: agonists of human muscarinic M4 receptor (CHRM4); P08173; 360,000 compounds, 0.14% hits; AID 624127; CHO-K1 hM4/Gqi5, Fluo-8 calcium fluorescence; vehicle 0%, full acetylcholine response 100%; activation, % at 3 µM;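 active means activation above the run mean over all test wells plus 3 SD, cut at about 32% in these data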;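 further: peak over basal fluorescence ratio per well then scaled between controls; 0% = DMSO wells and 100% = acetylcholine at EC100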
* = called active by the depositor.

CNC(=O)c1cc2cccc(OC)c2oc1=O was read as M4 PAM 5.8, CHRM5 antagonist 0.1, M5 PAM 1.8, M5 ag 0.8, M4 antag -5.8 and CHRM4 agonist 0.7.
Screening CCc1ccc(OCC(=O)Nc2ccc(-c3cc4ccccc4oc3=O)c(OC)c2)cc1 returned M4 PAM -19.7, CHRM5 antagonist 30.6*, M5 PAM -14.5, M5 ag 1.7, M4 antag 14.9 and CHRM4 agonist 6.2.
For O=S(=O)(/C=C/C=C/S(=O)(=O)c1ccccc1)c1ccccc1 the results were M4 PAM -6.0, CHRM5 antagonist 2.4, M5 PAM 5.9, M5 ag 7.2, M4 antag 42.9* and CHRM4 agonist 5.7.
O=C(NCC[C@@H]1CC[C@@H](NS(=O)(=O)Cc2ccccc2)[C@@H](CO)O1)C1CC1 was read as M4 PAM -1.2, CHRM5 antagonist 10.1, M5 PAM -2.8, M5 ag -0.6, M4 antag -2.7 and CHRM4 agonist 1.0.
For COc1cc(C(=O)Nc2ccc(Nc3ccccc3)cc2)cc(OC)c1OC the results were M4 PAM -9.2, CHRM5 antagonist 10.0, M5 PAM -5.9, M5 ag 2.2, M4 antag -4.7 and CHRM4 agonist 8.4.
For CC(NC(=O)Cn1ccsc1=N)C12CC3CC(CC(C3)C1)C2 (centres undefined) the results were M4 PAM -3.5, CHRM5 antagonist -2.3, M5 PAM -1.2, M5 ag -9.9, M4 antag -6.6 and CHRM4 agonist 6.5.
Cc1cn(CC(=O)NCCN2CCOCC2)c(=O)[nH]c1=O was read as M4 PAM 10.0, CHRM5 antagonist -3.2, M5 PAM -3.0, M5 ag 2.0, M4 antag -17.0 and CHRM4 agonist 0.8.
Cc1csc(-c2ccc3cc(Cl)cc(Cl)c3n2)n1 was read as M4 PAM 20.9*, CHRM5 antagonist -13.5, M5 PAM 4.7, M5 ag -0.1, M4 antag -11.5 and CHRM4 agonist 1.4.
CN(C)CC/C=C1\c2cc(F)ccc2CSc2ccccc21 was read as M4 PAM -17.1, CHRM5 antagonist 98.3*, M5 PAM -18.2, M5 ag -2.3, M4 antag 97.3* and CHRM4 agonist 10.9.
O=C1c2cccc3c(N4CCCCC4)ccc(c23)C(=O)N1c1ccccn1 was read as M4 PAM 3.4, CHRM5 antagonist 3.3, M5 PAM -3.5, M5 ag 3.4, M4 antag -2.2 and CHRM4 agonist 2.3.
For Cc1ccc([C@H]2C(C(=O)O)=CC[C@@H](c3ccc4c(c3)OCO4)N2S(=O)(=O)c2ccc(C)cc2)cc1 the results were M4 PAM 6.2, CHRM5 antagonist -14.2, M5 PAM 7.8, M5 ag -0.1, M4 antag -23.5 and CHRM4 agonist 0.9.
CC(C)(C)c1ccc(C2(C)NC(=O)NC2=O)cc1 (centres undefined) was read as M4 PAM -6.1, CHRM5 antagonist 9.3, M5 PAM 2.9, M5 ag -1.9, M4 antag 2.8 and CHRM4 agonist 2.6.
`O=C(NCCc1ccc(F)cc1)c1ccc2c(=O)n3c(nc2c1)CCC3` gave M4 PAM 8.7, CHRM5 antagonist 2.8, M5 PAM 0.6, M5 ag -3.6, M4 antag -28.3 and CHRM4 agonist 6.9.
COc1ccc(NC2=NCC(=O)N2Cc2cccs2)cc1 was read as M4 PAM 3.9, CHRM5 antagonist -16.3, M5 PAM 20.7*, M5 ag 1.4, M4 antag -8.2 and CHRM4 agonist -1.0.
`CCN1C(=O)c2cccc3c(N)ccc(c23)C1=O` gave M4 PAM -23.8, CHRM5 antagonist 27.0*, M5 PAM -19.1, M5 ag 104.0*, M4 antag 44.2* and CHRM4 agonist 316.9*.
